Measurements published in ChEMBL document CHEMBL1142981, “Identification and synthesis of a novel selective partial PPARdelta agonist with full efficacy on lipid metabolism in vitro and in vivo” (J Med Chem, 2007).

Legend:
[1] = Volume of distribution in Sprague-Dawley rat at 1.06 mg/kg, iv; format: ADME, organism-based; set-up: dose 1.06 mg/kg, route intravenous; conditions: in vivo, read-out: Vss
Outline: (§1)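 Male SD rats received a single p.o. or i.v. dose (n = 8 per route) in 5% ethanol, 10% HPCD and phosphate buffer, pH 7.5-8.0. At 5, 15, 30, 60, 90, 120, 240 and 360 min one rat was sacrificed per time point. EDTA plasma was assayed by high turbulence LC-MS/MS. Cmax and bioavailability were taken from oral dosing; volume of distribution is at steady state.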

Mus musculus [2] = assay: Decrease in total cholesterol level in human ApoB100/CETP transgenic mouse at 5 mg/kg, po after 6 weeks relative to control; format: functional; set-up: scale not given: the % may be the effect or the level left
Mus musculus [3] = assay: Decrease in total cholesterol level in human ApoB100/CETP transgenic mouse at 10 mg/kg, po after 6 weeks relative to control; format: functional; set-up: scale not given: the % may be the effect or the level left
Mus musculus [4] = assay: Increase in HDL level in human ApoB100/CETP transgenic mouse at 5 mg/kg, po after 6 weeks relative to control; format: functional
Mus musculus [5] = assay: Increase in HDL level in human ApoB100/CETP transgenic mouse at 10 mg/kg, po after 6 weeks relative to control; format: functional
Mus musculus [6] = assay: Increase in HDL level in human ApoB100/CETP transgenic mouse at 20 mg/kg, po after 6 weeks relative to control; format: functional
Mus musculus [7] = assay: Decrease in LDL level in human ApoB100/CETP transgenic mouse at 5 mg/kg, po after 6 weeks relative to control; format: functional; set-up: scale not given: the % may be the effect or the level left
[8] = molecular target: T1, Peroxisome proliferator-activated receptor alpha (Homo sapiens, UniProt Q07869); assay: Activity at human liver PPAR alpha expressed in HEK293 cells by PPAR-GAL4 transactivation assay; format: cell-based
T1 sequence (Q07869 whole entry): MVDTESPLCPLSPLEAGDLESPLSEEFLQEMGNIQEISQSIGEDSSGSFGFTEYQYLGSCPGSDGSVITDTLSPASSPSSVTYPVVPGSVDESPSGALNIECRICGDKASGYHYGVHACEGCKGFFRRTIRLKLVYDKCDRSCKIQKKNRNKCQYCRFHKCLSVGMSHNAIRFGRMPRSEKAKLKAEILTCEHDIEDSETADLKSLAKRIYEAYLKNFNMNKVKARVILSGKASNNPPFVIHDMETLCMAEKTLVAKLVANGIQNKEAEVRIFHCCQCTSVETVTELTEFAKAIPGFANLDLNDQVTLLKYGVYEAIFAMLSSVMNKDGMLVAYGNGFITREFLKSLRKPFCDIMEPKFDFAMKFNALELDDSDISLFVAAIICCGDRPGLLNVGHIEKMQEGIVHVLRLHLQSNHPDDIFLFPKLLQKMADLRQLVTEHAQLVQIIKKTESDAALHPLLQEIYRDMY

[9] = molecular target: T2, Peroxisome proliferator-activated receptor gamma (Homo sapiens, UniProt P37231); format: cell-based, HEK293
T2 sequence (P37231 whole entry): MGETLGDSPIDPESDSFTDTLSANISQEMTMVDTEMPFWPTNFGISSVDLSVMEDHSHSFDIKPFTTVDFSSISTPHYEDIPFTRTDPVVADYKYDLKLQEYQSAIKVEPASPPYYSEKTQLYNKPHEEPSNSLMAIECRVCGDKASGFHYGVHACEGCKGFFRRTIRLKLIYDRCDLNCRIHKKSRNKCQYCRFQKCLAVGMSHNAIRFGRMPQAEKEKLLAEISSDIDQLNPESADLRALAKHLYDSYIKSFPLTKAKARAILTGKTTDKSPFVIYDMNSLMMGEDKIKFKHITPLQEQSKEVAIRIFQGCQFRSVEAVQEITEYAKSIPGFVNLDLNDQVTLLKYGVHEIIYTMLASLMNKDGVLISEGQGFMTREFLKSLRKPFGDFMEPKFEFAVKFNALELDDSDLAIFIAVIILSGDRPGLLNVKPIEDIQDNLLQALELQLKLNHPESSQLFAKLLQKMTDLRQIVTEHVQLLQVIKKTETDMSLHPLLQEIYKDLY

L6 = assay: Effect on fatty acid oxidation in rat L6 cells; format: functional, cell-based
Outline: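 Rat L6 myoblasts differentiated 5 days in 2% serum, then treated 42 h with compound (refreshed at 24 h), followed by 6 h with 0.4 mM palmitate containing [9,10-3H]-palmitic acid on 2% fatty-acid-free BSA. Stopped with 10% TCA; released 3H-H2O collected by overnight equilibration at 50 °C and counted.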

[10] = Oral bioavailability in Sprague-Dawley rat at 2.06 mg/kg; format: ADME, organism-based; conditions: in vivo; outline: as §1
Mus musculus [11] = assay: Decrease in triglycerides level in human ApoB100/CETP transgenic mouse at 20 mg/kg, po after 6 weeks relative to control; format: functional; set-up: scale not given: the % may be the effect or the level left
Mus musculus [12] = assay: Decrease in total ketone bodies level in human ApoB100/CETP transgenic mouse at 10 mg/kg, po after 6 weeks relative to control; format: functional; set-up: scale not given: the % may be the effect or the level left
Mus musculus [13] = assay: Decrease in total ketone bodies level in human ApoB100/CETP transgenic mouse at 20 mg/kg, po after 6 weeks relative to control; format: functional; set-up: scale not given: the % may be the effect or the level left
Mus musculus [14] = assay: Decrease in glucose level in human ApoB100/CETP transgenic mouse at 5 mg/kg, po after 6 weeks relative to control; format: functional; set-up: scale not given: the % may be the effect or the level left
Mus musculus [15] = assay: Decrease in insulin level in human ApoB100/CETP transgenic mouse at 5 mg/kg, po after 6 weeks by ELISA relative to control; format: functional; set-up: scale not given: the % may be the effect or the level left
Mus musculus [16] = assay: Increase in insulin level in human ApoB100/CETP transgenic mouse at 20 mg/kg, po after 6 weeks by ELISA relative to control; format: functional
Mus musculus [17] = assay: Decrease in HbA1c level in human ApoB100/CETP transgenic mouse at 5 mg/kg, po after 6 weeks relative to control; format: functional; set-up: scale not given: the % may be the effect or the level left
[18] = molecular target: T3, Peroxisome proliferator-activated receptor delta (Homo sapiens, UniProt Q03181)
T3 sequence (Q03181 whole entry): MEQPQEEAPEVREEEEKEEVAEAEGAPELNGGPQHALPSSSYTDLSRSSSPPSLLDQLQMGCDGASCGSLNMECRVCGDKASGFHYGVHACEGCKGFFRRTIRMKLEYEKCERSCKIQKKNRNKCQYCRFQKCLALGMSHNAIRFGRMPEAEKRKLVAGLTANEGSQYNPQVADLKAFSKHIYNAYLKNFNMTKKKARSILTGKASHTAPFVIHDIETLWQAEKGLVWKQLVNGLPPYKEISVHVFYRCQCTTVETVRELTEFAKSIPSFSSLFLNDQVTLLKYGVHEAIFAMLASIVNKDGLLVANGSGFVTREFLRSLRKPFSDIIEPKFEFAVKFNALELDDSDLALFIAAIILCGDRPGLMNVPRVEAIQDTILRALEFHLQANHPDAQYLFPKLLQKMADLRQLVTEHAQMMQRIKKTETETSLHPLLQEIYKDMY

Vd [1]: 0.3 L/kg
EC50 [8]: > 10000 nM
EC50 [9]: > 10000 nM
bioavailability [10]: 46%
EC50 [18]: 53 nM
SMILES: O=C(O)COc1ccc(SCC=C(c2ccc(Br)cc2)c2ccc(Br)cc2)cc1Cl
Activity (Mus musculus [2]): 19%
Activity (Mus musculus [3]): 14%
Activity (Mus musculus [4]): 24%
Activity (Mus musculus [5]): 14%
Activity (Mus musculus [6]): 33%
Activity (Mus musculus [7]): 7%
EC50 (L6): 30 nM
Activity (Mus musculus [11]): 5%
Activity (Mus musculus [12]): 10%
Activity (Mus musculus [13]): 29%
Activity (Mus musculus [14]): 3%
Activity (Mus musculus [15]): 11%
Activity (Mus musculus [16]): 3%
Activity (Mus musculus [17]): 4%
